# Results pooled from the literature.
# Each line is one published result; the experiments were not run side by side.
Compound,assay,test system,conditions,solubility
COc1ccccc1Cn1nc(-c2ccc(CO)o2)c2ccccc21,,aqueous buffer,"6 h, pH 7.4",1 µg/mL
CCOc1ccc(Nc2c3c(nc4ccccc24)CCC3)cc1,nephelometry,aqueous buffer,"30 min, pH 6.5",12.5 to 25 µg/mL
O=C([O-])CN1CCNCCN(CC(=O)[O-])CCNCC1.[Mn+2],,water,,470000 µg/mL
CCOC(=O)C1=C(CN2CCOCC2)NC(c2nccs2)=NC1c1ccc(F)cc1Br (stereo not drawn),HPLC,aqueous buffer,pH 2,183 µg/mL
c1cc(-c2ccc3ncnc(NC4CCOCC4)c3c2)cc(N2CCOCC2)c1,,aqueous buffer,"pH 7.4, 25 °C",202 µM
Cc1ccc(Nc2cnnc3ccc(-c4ccc(N5CCN(C)CC5)cc4)cc23)cn1,,aqueous buffer,"pH 7.4, 25 °C",60 µM
O=C(O)Cc1ccccc1Nc1c(Cl)cccc1Cl,,FeSSIF,,303 µM
OCc1ccc(-c2nn(Cc3ccncc3)c3ccccc23)o1,,aqueous buffer,"6 h, pH 7.4",> 45 µg/mL
Cc1ccc(Oc2ccc(NC(=O)CNc3ccccc3N3CCCC3=O)cc2)cc1,,PBS,pH 7.4,9.1 µM
CC(=O)O[C@@H]1CC[C@@]2(C)[C@@H](CC[C@]3(C)[C@@H]2C(=O)C=C2[C@@H]4[C@@H](C)[C@H](C)CC[C@]4(C)CC[C@]23C)[C@@]1(C)C(=O)O,,PBS,pH 7.4,6.45 µg/mL
OCc1ccc(-c2nn(Cc3cccnc3)c3cccnc23)o1,,aqueous buffer,"6 h, pH 7.4",> 30 µg/mL
N[C@@H]1COc2ccc(-c3cccc(COc4ccccc4C(Nc4ccc5oc(=O)[nH]c5c4)C(=O)O)c3)cc21 (mixture of isomers),,aqueous buffer,pH 6.8,200 µM
Clc1ccc(Nc2ncnc3ccc(-c4cccc(N5CCOCC5)c4)cc23)cc1,,aqueous buffer,"pH 7.4, 25 °C",< 0.4 µM
O=c1c2ccc(Oc3ccc(OC(F)(F)F)cc3)cc2[nH]c2ccc(Cl)c(F)c12,absorbance,aqueous buffer,"90 min, pH 7.4",< 3.12 µM
O=C1COc2ccc(-c3cccc(Cl)c3)cc2N1Cc1noc(C2CCC2)n1,,PBS,"8 h, pH 7.4",100 µM
Cc1ccc(C(C)(C)c2ccc(NC(=O)CN(C)c3ccccc3N3CCCC3=O)cc2)cc1,,PBS,pH 7.4,2.5 µM
OCc1ccc(-c2nn(Cc3ccccn3)c3ccccc23)o1,,aqueous buffer,"6 h, pH 7.4",> 45 µg/mL
CNS(=O)(=O)c1ccc(Nc2ncc(C(F)(F)F)c([C@H]3CC[C@](C)(O)CC3)n2)c(C)c1,,FaSSIF,2 h,14 µM
Cc1ccc(Nc2ncnc3ccc(-c4cccc(N5CCOCC5)c4)cc23)cc1,,aqueous buffer,"pH 7.4, 25 °C",0.9 µM
OCc1ccc(-c2nn(Cc3ccccc3)c3ccccc23)o1,,aqueous buffer,"6 h, pH 7.4",3 µg/mL
CCN(c1ccc(C)cc1)c1ccc(NC(=O)CN(C)c2ccccc2N2CCCC2=O)cn1,,PBS,pH 7.4,3.4 µM
FC(F)(F)c1cc(Nc2ncnc3ccc(-c4cccc(N5CCOCC5)c4)cc23)ccc1Cl,,aqueous buffer,"pH 7.4, 25 °C",< 0.7 µM
O=c1c2ccc(Oc3ccc(OC(F)(F)F)cc3)cc2[nH]c2cc(F)c(Cl)cc12,absorbance,aqueous buffer,"90 min, pH 7.4",< 3.12 µM
O=C(O)c1cc(-c2ccc(-n3ccnn3)cc2)c2ccc(-c3ccc(C(F)(F)F)cc3)cc2c1,,aqueous buffer,pH 4,0.19 µg/mL
CC(C)N(c1ccc(C#N)cc1)c1ccc(NC(=O)CN(C)c2ccccc2N2CCCC2=O)cn1,,PBS,pH 7.4,40 µM
O=C(O)c1cc(-c2ccc(-n3ccnn3)cc2)cc(-n2cc(-c3ccc(C(F)(F)F)cc3)nn2)c1,,aqueous buffer,pH 7.4,7.6 µg/mL
O=c1c2c(F)cc(Cl)cc2[nH]c2cccc(Oc3ccc(OC(F)(F)F)cc3)c12,absorbance,aqueous buffer,"90 min, pH 7.4",32.3 µM
CCOC(=O)C1=C(CN2CCC[C@@H]2C(=O)Nc2ccc(B(O)O)cc2)NC(c2nccs2)=N[C@H]1c1ccc(F)cc1Br,HPLC,aqueous buffer,pH 7.4,4.14 µg/mL
Cc1nc(Nc2ncnc3ccc(-c4cccc(N5CCOCC5)c4)cc23)oc1C,,aqueous buffer,"pH 7.4, 25 °C",0.2 µM
CCCN(CCC)CCNc1ccc2c(=O)c3c([nH]c2c1)CCCC3,absorbance,aqueous buffer,"90 min, pH 7.4",> 500 µM
NCc1ccc(-c2nn(Cc3ccccc3)c3ccccc23)o1,,aqueous buffer,"6 h, pH 7.4",> 45 µg/mL
COc1ccc(Oc2ccc3c(=O)c4c(F)cc(Cl)cc4[nH]c3c2)cc1,absorbance,aqueous buffer,"90 min, pH 7.4",< 3.12 µM
Cc1ccccc1CN1C(=O)C2=C(CCN(Cc3ccccc3)C2)N2CCN=C12,shake flask,aqueous buffer,pH 1,62200 µg/mL
Cc1ncsc1-c1ccc(CNC(=O)[C@@H]2C[C@@H](O)CN2C(=O)[C@@H](NC(=O)COCCOCCOCCNC(=O)C[C@@H]2N=C(c3ccc(Cl)cc3)c3c(sc(C)c3C)-n3c(C)nnc32)C(C)(C)C)cc1,HPLC,water,pH 6.9,45 µg/mL
c1cc(-c2ccc3ncnc(Nc4ncco4)c3c2)cc(N2CC3CCC(C2)O3)c1,,aqueous buffer,"pH 7.4, 25 °C",0.4 µM
Cn1cc(-c2ccc3c(Cl)cn(CC(=O)Nc4ccccc4Cl)c3c2)cn1,,PBS,pH 7.4,< 2.7 µM
O=C(Nc1ccc(OC(F)(F)F)cc1)N[C@H]1CC[C@H](Oc2ccc(C(=O)O)cc2)CC1,,simulated gastric fluid,"10 min, pH 1, 37 °C, acidic",0.0002 µg/mL
Cc1ccc(N(C)c2ccc(NC(=O)CN(C)c3ccccc3N3CCCC3=O)cc2)cc1,,PBS,pH 7.4,7.2 µM
Clc1ccc(Nc2ncnc3ccc(-c4cccc(N5CCOCC5)c4)cc23)cc1Cl,,aqueous buffer,"pH 7.4, 25 °C",4 µM
CN1CCN(c2ccc(-c3ccc4nncc(Nc5ccc(OC(F)(F)F)cc5)c4c3)cc2)CC1,,aqueous buffer,"pH 7.4, 25 °C",2.5 µM
O=C(CCCCCCC(=O)Nc1ccccc1)NO,,water,,720 µg/mL
CNS(=O)(=O)c1ccc(Nc2ncc3cc(Cl)c(=O)n(C4CCCC4)c3n2)c(C)c1,,FaSSIF,2 h,15 µM
Cc1ncc(-c2cc3cc(-c4c(C)ccc(O)c4C)cnc3[nH]2)cn1,,aqueous buffer,"24 h, pH 7.4",< 1.56 µM
Clc1cccc(Nc2ncnc3ccc(-c4cccc(N5CCOCC5)c4)cc23)c1,,aqueous buffer,"pH 7.4, 25 °C",12 µM
CNS(=O)(=O)c1ccc(Nc2ncc(C(F)(F)F)c(N3CCC[C@](C)(O)C3)n2)c(C)c1,,FaSSIF,2 h,194 µM
